Assays:
Type in all cases: functional, cell-based
SMMC-7721 = test: Anticancer activity against human SMMC7721 cells assessed as reduction in cell viability incubated for 48 hrs MTT assay; details: SMMC-7721, 48 h
Method in brief: (§1)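 MTT assay on human hepatocarcinoma SMMC-7721, lung carcinoma A549 and nasopharyngeal carcinoma CNE2 cells, with matrine as comparator and cisplatin as positive control. IC50 is the concentration that lowers optical density of treated cells by 50% versus untreated cells, given as the mean ± SD of three experiments.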

A549 = test: Anticancer activity against human A549 cells assessed as reduction in cell viability incubated for 48 hrs MTT assay; details: A549, 48 h; method in brief: as §1
CNE-2 = test: Anticancer activity against human CNE2 cells assessed as reduction in cell viability incubated for 48 hrs MTT assay; details: CNE-2, 48 h; method in brief: as §1

SMILES	IC50 (SMMC-7721) [µM]	IC50 (A549) [µM]	IC50 (CNE-2) [µM]
O=C1/C(=C/c2cccn2Cc2ccccc2)CC[C@@H]2[C@H]3CCCN4CCC[C@@H](CN12)[C@@H]34	38.4	42.9	45.7
O=C1/C(=C/c2cccn2Cc2ccc3ccccc3c2)CC[C@@H]2[C@H]3CCCN4CCC[C@@H](CN12)[C@@H]34	20.3	23.9	14.7
COc1ccc(Cn2ccc3c(/C=C4\CC[C@@H]5[C@H]6CCCN7CCC[C@@H](CN5C4=O)[C@@H]67)cccc32)cc1	28.2	28.4	15.5
COc1cc(Cn2cccc2/C=C2\CC[C@@H]3[C@H]4CCCN5CCC[C@@H](CN3C2=O)[C@@H]45)cc(OC)c1OC	13.3	18.9	7.83
COc1ccc2c(c1)c(/C=C1\CC[C@@H]3[C@H]4CCCN5CCC[C@@H](CN3C1=O)[C@@H]45)cn2Cc1ccc2ccccc2c1	6.89	7.45	6.72
O=C1/C(=C/c2cn(Cc3ccc(Br)cc3)c3ccccc23)CC[C@@H]2[C@H]3CCCN4CCC[C@@H](CN12)[C@@H]34	16.8	18.1	14.7
Cc1ccc(Cn2cc(/C=C3\CC[C@@H]4[C@H]5CCCN6CCC[C@@H](CN4C3=O)[C@@H]56)c3ccccc32)cc1	9.12	9.84	8.91
COc1cccc(Cn2cccc2/C=C2\CC[C@@H]3[C@H]4CCCN5CCC[C@@H](CN3C2=O)[C@@H]45)c1	13.4	29.8	7.05
O=C1/C(=C/c2cn(Cc3ccc(OC(F)(F)F)cc3)c3ccc(Cl)cc23)CC[C@@H]2[C@H]3CCCN4CCC[C@@H](CN12)[C@@H]34	9.73	5.24	3.52
O=C1CCC[C@@H]2[C@H]3CCCN4CCC[C@@H](CN12)[C@@H]34 [MATRINE]	6590	5720	5280
COc1cc(Cn2cc(/C=C3\CC[C@@H]4[C@H]5CCCN6CCC[C@@H](CN4C3=O)[C@@H]56)c3ccccc32)cc(OC)c1OC	15.5	> 50	20
Cc1cccc(Cn2cc(/C=C3\CC[C@@H]4[C@H]5CCCN6CCC[C@@H](CN4C3=O)[C@@H]56)c3ccccc32)c1	8.52	9.24	7.91
O=C1/C(=C/c2cn(Cc3cccc(Cl)c3)c3cc(Cl)ccc23)CC[C@@H]2[C@H]3CCCN4CCC[C@@H](CN12)[C@@H]34	23.7	26.3	23.7
O=C1/C(=C/c2cccn2Cc2ccc(OC(F)(F)F)cc2)CC[C@@H]2[C@H]3CCCN4CCC[C@@H](CN12)[C@@H]34	36.6	47.1	23.9
O=C1/C(=C/c2ccc3c(ccn3Cc3cccc(Cl)c3)c2)CC[C@@H]2[C@H]3CCCN4CCC[C@@H](CN12)[C@@H]34	25.8	29.9	14.6
COc1ccc2c(c1)c(/C=C1\CC[C@@H]3[C@H]4CCCN5CCC[C@@H](CN3C1=O)[C@@H]45)cn2Cc1ccccc1Cl	6.21	6.33	6.06
COc1ccc(Cn2cccc2/C=C2\CC[C@@H]3[C@H]4CCCN5CCC[C@@H](CN3C2=O)[C@@H]45)cc1	41.6	39.1	28.8
COc1cccc(Cn2cc(/C=C3\CC[C@@H]4[C@H]5CCCN6CCC[C@@H](CN4C3=O)[C@@H]56)c3ccccc32)c1	13.7	15.3	9.31
